For one assay, the system named is HeLa. Put plainly: Cytotoxicity towards HeLa cells was determined. The assay is classed as functional, cell-based. Particulars: Homo sapiens.
T1 sequence (P28336 whole entry): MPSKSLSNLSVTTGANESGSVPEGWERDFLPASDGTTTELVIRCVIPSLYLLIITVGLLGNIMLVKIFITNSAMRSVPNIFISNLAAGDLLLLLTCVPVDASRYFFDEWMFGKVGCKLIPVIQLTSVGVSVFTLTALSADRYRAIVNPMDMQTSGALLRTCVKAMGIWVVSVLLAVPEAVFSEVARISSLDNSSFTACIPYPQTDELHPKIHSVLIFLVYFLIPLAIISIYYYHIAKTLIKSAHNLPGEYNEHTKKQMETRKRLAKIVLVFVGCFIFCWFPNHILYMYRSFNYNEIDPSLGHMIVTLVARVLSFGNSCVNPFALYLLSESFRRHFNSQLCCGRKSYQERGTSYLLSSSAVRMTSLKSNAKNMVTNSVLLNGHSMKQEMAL
For `COc1cccc2[nH]c3c(c12)CC(NC(=O)Nc1c(C(C)C)cccc1C(C)C)(C(=O)NCC1(c2ccccn2)CCCCC1)CC3` (single isomer, unassigned; (+)), the IC50 was over 50000 nM.

A further assay concerns the target T1, Neuromedin-B receptor (Homo sapiens, UniProt P28336). The experiment in a line: Agonistic activity was determined against human Neuromedin B receptor transfected in HEK293 cells as accumulation levels of inositol phosphate. The assay is classed as functional, cell-based.
Details: not given
In short, it runs like this:
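hNMBR-transfected HEK293 cells (2.5 · 10⁴) labelled overnight at 37 °C in high-glucose DMEM with 25 mM Hepes, 10% dialyzed FBS and myo-[³H]inositol. Compounds added in inositol-free DMEM with 0.3% BSA and 10 mM LiCl, 60 min, 37 °C. Lysis in 20 mM formic acid, 2 h, 4 °C. Inositol phosphates captured on SPA beads and counted next day.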
`COc1cccc2[nH]c3c(c12)CC(NC(=O)Nc1c(C(C)C)cccc1C(C)C)(C(=O)NCC1(c2ccccn2)CCCCC1)CC3` (single isomer, unassigned; (-)) yielded an EC50 of 1970 nM.
The compound `COc1cccc2[nH]c3c(c12)CC(NC(=O)Nc1c(C(C)C)cccc1C(C)C)(C(=O)NCC1(c2ccccn2)CCCCC1)CC3` (single isomer, unassigned; (+)) displayed an EC50 of 17.7 nM.
Same read-out and setting: to `CC(C)c1cccc(C(C)C)c1NC(=O)NC1(C(=O)NCC2(c3ccccn3)CCCCC2)CCc2[nH]c3ccccc3c2C1` (stereo not given) belongs 603 nM; to `COc1cccc2[nH]c3c(c12)CC(NC(=O)Nc1c(C(C)C)cccc1C(C)C)(C(=O)NCC1(c2ccccn2)CCCCC1)CC3` (stereo in doubt; 20), 132 nM.

The target in another assay is T1, Neuromedin-B receptor. The experiment in a line: Affinity of [125I][D-Tyr0]-NMB to human Neuromedin B receptor expressed in HEK293 cells.
Details: not given
The format is cell-based. In short, it runs like this:
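Whole-cell competition binding on HEK293 cells stably transfected with hNMBR, 1 · 10⁶ cells per well in DMEM. Incubation 1 h at room temperature with 150 pM ¹²⁵I-[D-Tyr0]NMB (2200 Ci/mmol). Bound and free ligand separated by filtration; bound counts read by scintillation counting.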
In turn, `O=C(Nc1ccc(OC(F)(F)F)cc1)NC1(C(=O)NCC2(c3ccccn3)CCCCC2)CCc2[nH]c3ccccc3c2C1` (stereo not given) came in with an IC50 of 3040 nM.
In the case of `CCOC(=O)c1cc(NC(=O)NC2(C(=O)NCC3(c4ccccn4)CCCCC3)CCc3[nH]c4ccccc4c3C2)cc(C(=O)OCC)c1` (stereo not given), the IC50 came out at 1850 nM.
The same measure, in the same setting: for `CCNC(=O)NC1(C(=O)NCC2(c3ccccn3)CCCCC2)CCc2[nH]c3ccccc3c2C1` (stereo not given) the value was over 10000 nM; for `COc1ccccc1NC(=O)NC1(C(=O)NCC2(c3ccccn3)CCCCC2)CCc2[nH]c3ccccc3c2C1` (stereo not given), 8720 nM.
Turning to `CC(C)c1cccc(C(C)C)c1NC(=O)NC1(C(=O)NCC2(c3ccc(Cl)cc3)CC2)CCc2[nH]c3ccccc3c2C1` (stereo not given), the IC50 was over 10000 nM.
Compound `O=C(Nc1ccc(C(F)(F)F)cc1)NC1(C(=O)NCC2(c3ccccn3)CCCCC2)CCc2[nH]c3ccccc3c2C1` (stereo not given) yielded an IC50 of 1110 nM.
In the case of `CC(C)c1cccc(C(C)C)c1NC(=O)NC1(C(=O)NCC2(c3ccccn3)CCCCC2)CCc2[nH]c3cccc([N+](=O)[O-])c3c2C1` (stereo not given), the IC50 is over 10000 nM.
Still for that read-out and setting: for `CC(C)c1cccc(C(C)C)c1NC(=O)NC1(C(=O)NCC2(c3ccccn3)CCCCC2)CCc2[nH]c3cccc(C(F)(F)F)c3c2C1` (stereo not given) the value was 3660 nM; for `CC(C)c1cccc(C(C)C)c1NC(=O)N[C@@](C)(Cc1c[nH]c2ccccc12)C(=O)NCC1(c2ccccn2)CCCCC1`, 350 nM.
The same measure, in the same setting: for `CC(C)c1cccc(C(C)C)c1NC(=O)NC1(C(=O)NCC2(c3ccccn3)CCCCC2)CCc2[nH]c3cccc(OC(F)(F)F)c3c2C1` (stereo not given) the value was 1890 nM.
As to `CC(C)c1cccc(C(C)C)c1NC(=O)NC1(C(=O)NCC(C)(C)c2ccccn2)CCc2[nH]c3ccccc3c2C1` (stereo not given), it took 4150 nM to reach half-maximal inhibition (IC50).
Still for that read-out and setting: to `COc1cccc2[nH]c3c(c12)CC(NC(=O)Nc1c(C(C)C)cccc1C(C)C)(C(=O)NCC1(c2ccccn2)CCCCC1)CC3` (single isomer, unassigned; (+)) belongs 29 nM.
On the same count and under the same terms, for `Cc1ccc2[nH]c3c(c2c1)C(C)C(NC(=O)Nc1c(C(C)C)cccc1C(C)C)(C(=O)NCC1(c2ccccn2)CCCCC1)CC3` (stereo in doubt; 23) the value was 790 nM; for `O=C(Nc1ccc([N+](=O)[O-])cc1)NC1(C(=O)NCCc2ccccn2)CCc2[nH]c3ccccc3c2C1` (stereo not given), over 10000 nM; for `CC(C)c1cccc(C(C)C)c1NC(=O)NC1(C(=O)NCC2(c3ccccn3)CCCCC2)CCc2[nH]c3ccccc3c2C1` (stereo not given), 320 nM.
With `Cc1ccc2[nH]c3c(c2c1)C(C)C(NC(=O)Nc1c(C(C)C)cccc1C(C)C)(C(=O)NCC1(c2ccccn2)CCCCC1)CC3` (stereo in doubt; 22), the IC50 was found to be 700 nM.
In turn, `Cc1cc([N+](=O)[O-])ccc1NC(=O)NC1(C(=O)NCC2(c3ccccn3)CCCCC2)CCc2[nH]c3ccccc3c2C1` (stereo not given) came in with an IC50 of 620 nM.
On the same count and under the same terms, for `Cc1cccc(C)c1NC(=O)NC1(C(=O)NCC2(c3ccccn3)CCCCC2)CCc2[nH]c3ccccc3c2C1` (stereo not given) the value was 5490 nM; for `Cc1cccc2[nH]c3c(c12)CC(NC(=O)Nc1c(C(C)C)cccc1C(C)C)(C(=O)NCC1(c2ccccn2)CCCCC1)CC3` (stereo not given), 660 nM; for `CC(C)c1cccc(C(C)C)c1NC(=O)NC1(C(=O)NCC2(c3ccccn3)CCCCC2)CCc2[nH]c3cc(F)ccc3c2C1F` (stereo not given), 1010 nM.
On the same count and under the same terms, to `O=C(Nc1ccc([N+](=O)[O-])cc1)NC1(C(=O)NCC2(c3ccccn3)CCCCC2)CCc2[nH]c3ccccc3c2C1` (stereo not given) belongs 800 nM; to `CC(C)(CNC(=O)C1(NC(=O)Nc2ccc([N+](=O)[O-])cc2)CCc2[nH]c3ccccc3c2C1)c1ccccn1` (stereo not given), 10000 nM; to `O=C(Nc1ccc([N+](=O)[O-])cc1)NC1(C(=O)NCC2(c3ccccn3)CCS(=O)(=O)CC2)CCc2[nH]c3ccccc3c2C1` (stereo not given), over 10000 nM.
Same read-out and setting: to `CC(C)c1cccc(C(C)C)c1NC(=O)NC1(C(=O)NCC2(c3ccccn3)CCCCC2)CCc2[nH]c3cccc(C(=O)O)c3c2C1` (stereo not given) belongs over 10000 nM; to `COc1cccc2[nH]c3c(c12)CC(NC(=O)Nc1c(C(C)C)cccc1C(C)C)(C(=O)NCC1(c2ccccn2)CCCCC1)CC3` (stereo in doubt; 20), 250 nM.
`NC(=O)NC1(C(=O)NCC2(c3ccccn3)CCCCC2)CCc2[nH]c3ccccc3c2C1` (stereo not given) displayed a half-maximal inhibitory concentration (IC50) of over 10000 nM.
Still for that read-out and setting: to `O=C(NC1CCCCC1)NC1(C(=O)NCC2(c3ccccn3)CCCCC2)CCc2[nH]c3ccccc3c2C1` (stereo not given) belongs 3920 nM; to `CC(C)c1cccc(C(C)C)c1NC(=O)NC1(C(=O)NCC2(c3ccccn3)CCCCC2)CCc2[nH]c3cc(Br)ccc3c2C1` (stereo not given), 2140 nM; to `CC(C)c1cccc(C(C)C)c1NC(=O)NC1(C(=O)NCC2(c3ccccn3)CC2)CCc2[nH]c3ccccc3c2C1` (stereo not given), 3350 nM.
In turn, `CC(=O)c1cccc(NC(=O)NC2(C(=O)NCC3(c4ccccn4)CCCCC3)CCc3[nH]c4ccccc4c3C2)c1` (stereo not given) returned an IC50 of 2270 nM.

As usually defined, the IC50 is the concentration that inhibits the measured activity by half. By EC50 is commonly meant the concentration that produces a half-maximal response. Lower therefore signals an effect from little substance.

Source of the values: ChEMBL document CHEMBL1146776, “Identification and optimization of novel partial agonists of neuromedin B receptor using parallel synthesis” (Bioorg Med Chem Lett, 2004).
